This is an account of results in publication PMC4729448 (Molecular cancer therapeutics, 2013).

Molecules are shown by their SMILES.

One data set concerns OE33 xenograft tumors. The data set can be described thus: OE33 tumor xenograft in athymic nude mice. The data set is classed as in vivo, athymic nude mice (BALB/c-nu/nu). The conditions noted are these: 12 days; for effect on growth of established OE33 xenograft tumors: 75 mg/kg/day orogastric.
The test system of data set [1] is microtubule distribution in OE33-tumor xenografts. The data set can be described thus: Anti-α-Tubulin immunofluorescence of OE33 tumor xenograft sections. In kind it is in vivo, athymic nude mice (BALB/c-nu/nu). The conditions noted are these: treated OE33-tumor xenograft sections vs untreated.
Data set [2] relates to OE33 cells. The data set can be described thus: Crystal violet cell proliferation assay. In kind it is cell-based. The conditions noted are these: for IC50: Homo sapiens, OE33, 48 h, read-out: IC50, OE33 cell proliferation/viability.
Data set [3] in a line: Dissolution in sterile water. The data set is classed as physicochemical.
Data set [4] can be described thus: Pharmacokinetic analysis in cannulated rat model. The data set is classed as in vivo, Sprague Dawley rats. The conditions noted are these: for observable effects in the animals following dosing: rat pharmacokinetic studies. Summed up:
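Fasted male Sprague Dawley rats fitted with carotid artery and jugular and/or femoral vein catheters. Dosed iv or orally with 0.2 micron-filtered solutions; automated sampling allowed both routes in the same animal. Plasma separated by centrifugation and stored at -80 °C. Prodrug, 2-ME2 and metabolites quantified by LC-MS/MS against deuterated internal standards. Parameters from non-parametric analysis; animals observed after dosing.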

For data set [5], the system named is OE33 cells. The experiment in a line: Phase-contrast cellular morphology of OE33 cells. The data set is classed as cell-based. To be noted: 48 h.
Data set [6] relates to microtubule network in OE33 cells. The experiment in a line: Anti-α-Tubulin immunofluorescence of microtubule network in OE33 cells. In kind it is cell-based. To be noted: 48 h.
The conditions of data set [7]: oral administration, published literature ref 1, 10-12; cited from earlier work.
Setting [8] is: Sprague-Dawley, rat, plasma, iv, 5.21 mg/kg.

Consider `COc1cc2c(cc1OCOP(=O)([O-])[O-])CC[C@@H]1[C@@H]2CC[C@]2(C)[C@@H](OC(C)=O)CC[C@@H]12.[Na+].[Na+]` [2-ME2-PD1, disodium (((8R,9S,13S,14S,17S)-17-acetoxy-2-methoxy-13-methyl-7,8,9,11,12,13,14,15,16,17-decahydro-6H-cyclopenta[a]phenanthren-3-yl)oxy)methyl phosphate], for which, in the data set on OE33 xenograft tumors, the “effect on growth of established OE33 xenograft tumors” value is “inhibited the growth”. Also, the “reduction in tumor volume relative to the control group” value in the data set with OE33 xenograft tumors (oral 75 mg/kg/d) was 60 ± 5%. The “microtubule distribution and cellular morphology in tumor xenografts” value in data set [1] is “striking alteration in microtubule distribution”. Also, the IC50 with OE33 cells [2] is around 17 µM. The “IC50 fold higher than 2-ME2” value in the data set on OE33 cells [2] (OE33 viability, 48 h) was around 3 fold. In addition, the “solubility in sterile water” value in data set [3] is recorded as “readily dissolves in sterile water”. The “observable effects in the animals following dosing” value in data set [4] is “no observable effects”. Moreover, the figures for the “alteration of cellular morphology” value in the data set on OE33 cells [5] (2.5 μM) and with OE33 cells [5] (5 μM) were “mild to no alterations” and “atrophy”, respectively. Moreover, the microtubule disruption entry is on record as “not very prominent” in data set [6] (2.5 μM) and “significantly disrupted” in data set [6] (5 μM).

As for `COc1cc2c(cc1O)CC[C@@H]1[C@@H]2CC[C@]2(C)[C@@H](O)CC[C@@H]12` [2-ME2, 2-Methoxyestradiol], in the data set on OE33 xenograft tumors, the “effect on growth of established OE33 xenograft tumors” value was “inconsistent”. Further, in the data set on OE33 cells [2], the IC50 is around 6 µM. For the same compound, the serum bioavailability in data set [7] is 1 - 2%. For the same compound, in data set [4] (setting [8]), the AUC(0-t) (usually exposure summed from dosing to a finite time, without extrapolation to infinity) is 321 ng·h/mL; the Cmax – broadly, the maximum level reached in the sampled fluid or tissue – was found to be 1220 ng/mL; the half-life (commonly how long it takes for the measured level to halve) was found to be 59 min. Further, in data set [4], the “observable effects in the animals following dosing” value is reported as “no observable effects”. Also, the “alteration of cellular morphology compared to 2-ME2-PD1” value with OE33 cells [5] (2.5 μM or 5 μM) is recorded as “much more drastic”. The microtubule disruption entry in data set [6] (5 μM) is on record as “totally disrupted”.
